# Sampled rows, rich in hits. Any-hit rate of the full collection: about 2.3%.
# TRPC4 PAM – allosterically enhances the mouse TRPC4 cation channel. HEK293 TRPC4beta/mu-opioid, DAMGO EC20, Fluo-4 Ca2+ flux; stronger effect = higher value. B-score at 10 µM. hit rate 0.42% among 310,000;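 active = B-score of calcium response area above 5 SD of library B-scores, with initial fluorescence ratio within 5 SD of library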;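 also: B-score of integrated fluorescence ratio over time as area under calcium response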
# Target sequence (Q9QUQ5 whole entry, looked up): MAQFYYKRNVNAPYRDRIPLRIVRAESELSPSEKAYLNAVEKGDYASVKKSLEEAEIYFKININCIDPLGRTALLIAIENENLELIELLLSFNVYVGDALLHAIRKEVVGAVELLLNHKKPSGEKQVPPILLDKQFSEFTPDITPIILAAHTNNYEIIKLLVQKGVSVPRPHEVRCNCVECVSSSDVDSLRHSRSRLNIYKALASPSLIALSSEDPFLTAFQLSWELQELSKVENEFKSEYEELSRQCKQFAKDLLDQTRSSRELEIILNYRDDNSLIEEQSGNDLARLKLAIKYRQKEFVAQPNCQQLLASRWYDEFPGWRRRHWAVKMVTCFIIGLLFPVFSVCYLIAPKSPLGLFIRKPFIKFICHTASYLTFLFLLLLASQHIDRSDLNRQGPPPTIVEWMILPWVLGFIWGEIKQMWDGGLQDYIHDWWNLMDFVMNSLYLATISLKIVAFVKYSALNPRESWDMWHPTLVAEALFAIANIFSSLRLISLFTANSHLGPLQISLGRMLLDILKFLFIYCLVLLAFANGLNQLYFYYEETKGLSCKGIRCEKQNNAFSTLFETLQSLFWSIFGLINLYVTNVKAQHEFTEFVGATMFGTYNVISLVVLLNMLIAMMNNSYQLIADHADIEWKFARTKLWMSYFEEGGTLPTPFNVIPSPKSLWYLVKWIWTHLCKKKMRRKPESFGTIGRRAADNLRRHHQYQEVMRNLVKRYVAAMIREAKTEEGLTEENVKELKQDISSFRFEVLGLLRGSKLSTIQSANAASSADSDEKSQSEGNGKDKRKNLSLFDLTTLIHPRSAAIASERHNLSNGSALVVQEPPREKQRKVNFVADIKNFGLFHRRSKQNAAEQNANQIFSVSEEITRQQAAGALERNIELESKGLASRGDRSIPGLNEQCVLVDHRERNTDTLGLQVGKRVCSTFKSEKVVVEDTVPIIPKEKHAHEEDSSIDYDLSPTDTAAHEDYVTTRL
# TRPC6 activator – activates the mouse TRPC6 cation channel; Q61143; HEK293-TRPC6 membrane potential dye fluorescence; stronger effect = higher value; B-score at 10 µM; hit rate 0.13% among 310,000;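 active = B-score of the integrated fluorescence ratio above library mean plus 3 SD, and starting fluorescence ratio within library mean plus 5 SD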;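 also: higher score means more depolarization so channel activation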
# TRPC4 block – TRPC4 (mouse) channel inhibition | Q9QUQ5 | HEK293 TRPC4beta/mu-opioid, DAMGO-evoked Fluo4 calcium flux; stronger effect = lower value | B-score at 10 µM | hit rate 0.39% among 300,000 | AID 2247;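 active = B-score over 3 SD under the library average, no early fluorescence shift, positive overall ratio signal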
#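 Material: HEK293 cells with stable TRPC4beta plus mu-opioid receptor expression; probe or stimulus: DAMGO in two steps, submaximal then maximal; technique: Fluo4 calcium fluorescence by kinetic imaging, 5 s 1 Hz baseline; measure: integrated fluorescence ratio relative to baseline, converted to per-well B score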
# TRPC6 inhibitor – blocks the mouse TRPC6 cation channel; Q61143; HEK293-TRPC6, membrane potential dye, ACh-evoked depolarization; stronger effect = lower value; B-score at 10 µM; hit rate 1.1% among 310,000; AID 2553;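 active = B-score under library mean minus 3 SD, initial fluorescence not abnormally high, positive integrated signal ratio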;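 also: B-score derived from integrated fluorescence ratio over the kinetic read; more negative B-score means stronger inhibition of depolarization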
# TRPC4 agonist – opens the mouse TRPC4 cation channel; HEK293 TRPC4beta/mu-opioid, Fluo4 calcium fluorescence; stronger effect = higher value; hit rate 0.49% among 310,000; Q9QUQ5; B-score at 10 µM;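 active = B-score above 5 SD of library B-scores, and initial fluorescence ratio not above library mean plus 5 SD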;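 also: positive B-score marks a calcium rise read as TRPC4 activation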
#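 Material: HEK293 stable line with TRPC4beta plus mu-opioid receptor; technique: Fluo4 calcium-sensitive dye fluorescence, kinetic, 1 Hz baseline; timing: Fluo4 dye loading 45 min at room temperature, 110 s recording; controls: assay buffer as low control, maximal DAMGO as high control; read-out: integrated baseline-normalised fluorescence ratio, converted to per-well B score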
# TRPC4 sel inh 2 – mouse TRPC4 off-target activity of TRPC6 inhibitors, second screen. shares compounds with TRPC6 inhibitor. inhibition, % at 10 µM. hit rate 42% among 920. HEK293 TRPC4/MOR, membrane potential dye fluorescence; channel activated by saturating DAMGO dose;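 active = compounds whose fluorescence signal differed from control wells by over 3 SD, either direction, in both duplicate plates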
# TRPC4 spec – selectivity of TRPC6 inhibitors: effect on mouse TRPC4; shares compounds with TRPC6 inhibitor; HEK293 TRPC4/mu-opioid, membrane potential fluorescence; activity change, negative = inhibition, % at 10 µM; hit rate 61% among 920; AID 2777;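 active = rise or fall in signal beyond 3 SD of buffer-only wells in both replicate plates, either sign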;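 also: integrated kinetic ratio of fluorescence range over baseline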
# HEK293 MPD ctr 2-1 – second counter-screen for TRPC6 inhibitors: parental HEK293 cells | hit rate 31% among 920 | parental HEK293 membrane potential dye fluorescence; maximal acetylcholine challenge after compound addition | shares compounds with TRPC6 inhibitor | AID 2779 | signal change vs control, % at 10 µM;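 active = membrane potential signal moving either way by over 3 SD of the maximum-effect control, in both duplicate plates, meaning non-specific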
# HEK293 MPD ctr-1 – checks TRPC6 inhibitor effects in parental HEK293 cells. shares compounds with TRPC6 inhibitor. AID 2780. hit rate 60% among 920. parental HEK293 membrane potential dye fluorescence. membrane potential signal change, % at 10 µM;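 active = membrane potential signal shifting up or down by more than 3 SD of buffer-only wells, on both duplicate plates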
# HEK293 MPD ctr-2 – checks TRPC6 modulator effects in parental HEK293 cells. hit rate 51% among 2,400. membrane potential dye fluorescence. shares compounds with TRPC6 inhibitor. membrane potential signal change, % at 10 µM;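 active = membrane potential signal moves up or down beyond 5 SD from buffer-only wells, on both duplicate plates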
# HEK293 MPD ctr 2-2 – second counter-screen for TRPC6 modulators: effect in parental HEK293 cells; shares compounds with TRPC6 inhibitor; membrane potential dye fluorescence; after compound, maximal acetylcholine stimulation; inhibition, % at 10 µM; hit rate 14% among 2,400;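 active = membrane potential signal drops by more than 5 SD from the mean control signal, in both duplicate plates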;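 also: plate controls were acetylcholine ECmax control wells for no effect and buffer only wells for full effect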
# TRPC4/MOR mod – mouse TRPC4 off-target activity of TRPC6 modulators. shares compounds with TRPC6 inhibitor. percent change from control (negative = decrease, positive = increase), % at 10 µM. hit rate 69% among 2,400. HEK293 TRPC4/mu-opioid, membrane potential fluorescence;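 active = membrane potential signal moved up or down beyond 5 SD of buffer control wells, in both duplicate plates, actives on both sides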;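 also: plate controls were assay buffer wells for no effect and DAMGO maximal-effect wells for full effect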
# TRPC4 ctr inh 2 – second selectivity test of TRPC6 modulators against mouse TRPC4; shares compounds with TRPC6 inhibitor; HEK293 TRPC4/mu-opioid, membrane potential dye fluorescence; stimulated with maximal-effect DAMGO; inhibition, % at 10 µM; hit rate 55% among 2,400; AID 488928;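 active = drop in membrane potential signal beyond 5 SD of the control wells in both duplicate plates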;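 also: TRPC4 counter screen for TRPC6 hits run under conditions tuned for TRPC6 not TRPC4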
# TRPC6 inh conf – mouse TRPC6 inhibitor confirmation. inhibition, % at 10 µM. hit rate 43% among 3,300. HEK293-TRPC6, membrane potential dye, ACh-evoked depolarization. shares compounds with TRPC6 inhibitor. AID 488960;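 active = fluorescence ratio falls more than 5 SD below the full-stimulation control mean, in both duplicate runs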;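 also: integrated fluorescence ratio of peak minus minimum over baseline after agonist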
# TRPC6 act confirm – confirmation of mouse TRPC6 activators; shares compounds with TRPC6 inhibitor; activation, % at 10 µM; hit rate 11% among 2,800; AID 488961; HEK293-TRPC6 membrane potential dye fluorescence, FDSS;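 active = ratio signal rise beyond 5 SD above unstimulated control wells' mean, seen in both duplicate runs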;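 also: plate controls were buffer EC0 wells for no effect and acetylcholine ECmax response for full effect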
# * hit, by the source's call; i = inactive; . = no result shown; + = active, no number.
SMILES,TRPC4 PAM,TRPC6 activator,TRPC4 block,TRPC6 inhibitor,TRPC4 agonist,TRPC6 inh conf,TRPC6 act confirm,others
Cc1cccc(C)c1OCCCCN1CCNCC1,i,i,i,i,i,.,.,
COCCn1c(SCC(=O)NCCc2ccccc2)nc2c([nH]c3ccccc32)c1=O,i,i,i,i,i,.,.,
Cc1cc(-n2cccn2)ccc1CN1CCN(C2CCCC2)C(CCO)C1 (centres undefined),i,i,i,-9.67*,i,62.5%*,.,TRPC4 sel inh 2=i;TRPC4 spec=8.4%*;HEK293 MPD ctr 2-1=19.5%*;HEK293 MPD ctr-1=9.2%*
OC(c1ccc(F)cc1)C(CN1CCOCC1)c1ccccc1 (centres undefined),i,i,i,i,i,.,.,
CCOC(=O)c1c[nH]c2c(C)ccc(Cl)c2c1=O,i,i,i,-7.62*,i,60.0%*,i,HEK293 MPD ctr-2=-303.0%*;HEK293 MPD ctr 2-2=i;TRPC4/MOR mod=-41.5%*;TRPC4 ctr inh 2=53.0%*
Cc1cccn2c(=O)c3cc(C(=O)NCc4cccnc4)c(=N)n(C(C)C)c3nc12,i,i,i,-6.16*,i,i,i,HEK293 MPD ctr-2=i;HEK293 MPD ctr 2-2=i;TRPC4/MOR mod=i;TRPC4 ctr inh 2=38.0%*
N#Cc1c(NC(=S)NC(=O)c2ccccc2)sc2c1CCN(CCc1ccccc1)C2,i,i,i,i,i,.,.,
COc1cc(/C=C2\SC(=O)N(CCN)C2=O)ccc1OS(=O)(=O)c1cc(C)ccc1C,i,i,i,-7.22*,i,i,i,TRPC4 sel inh 2=i;TRPC4 spec=i;HEK293 MPD ctr 2-1=i;HEK293 MPD ctr-1=i
CCOC(=O)Cc1csc(SC(C)C(=O)NC2CCCCC2C)n1 (centres undefined),i,i,i,i,i,.,.,
CCN(CC)CC#CC(O)(c1ccccc1)c1ccccc1,i,i,i,-13.7*,i,80.2%*,i,TRPC4 sel inh 2=i;TRPC4 spec=1.8%*;HEK293 MPD ctr 2-1=-31.0%*;HEK293 MPD ctr-1=5.0%*
CN(C)c1ccc(/C=C/c2cccc[n+]2[O-])cc1,i,i,i,i,i,.,.,
CC(=O)c1c(C)n(-c2ccccc2)c2ccc(OCC(O)CN3CCOCC3)cc12 (centres undefined),i,i,i,i,i,.,.,
CC12CCC(=O)N1C(C(=O)N1CCN(S(=O)(=O)c3ccc(Br)cc3Cl)CC1)CS2 (centres undefined),i,i,i,i,i,.,.,
CN(C)CCN(C(=O)c1cc(Cl)sc1Cl)c1nc2ccc(F)cc2s1,i,i,i,i,i,.,.,
CCC[n+]1c2ccccc2cc2ccccc21,i,i,i,-11.9*,i,67.5%*,i,HEK293 MPD ctr-2=-175.5%*;HEK293 MPD ctr 2-2=84.5%*;TRPC4/MOR mod=-91.0%*;TRPC4 ctr inh 2=65.5%*
O=C1c2cccc3cccc(c23)C(=O)N1CCCN1CCN(c2ccc(F)cc2)CC1,i,i,i,-7.06*,i,i,i,HEK293 MPD ctr-2=i;HEK293 MPD ctr 2-2=i;TRPC4/MOR mod=-11.5%*;TRPC4 ctr inh 2=65.5%*
COc1ccc(-n2c(O)c(/C=N/NS(=O)(=O)c3ccc(C)cc3)c3ccccc3c2=O)cc1OC,i,29*,i,i,i,i,96.0%*,HEK293 MPD ctr-2=241.5%*;HEK293 MPD ctr 2-2=i;TRPC4/MOR mod=11.0%*;TRPC4 ctr inh 2=i
O=C(CSc1ncnc2c1nnn2Cc1ccccc1F)NCC1CCCO1 (centres undefined),i,i,i,i,i,.,.,
O=C(COc1ccccc1)NC1CCCCCCC1,39*,i,i,-5.96*,i,i,.,HEK293 MPD ctr-2=102.0%*;HEK293 MPD ctr 2-2=i;TRPC4/MOR mod=77.0%*;TRPC4 ctr inh 2=i
Cc1cccc(NC(=O)CCCN2C(=O)C(c3ccccc3)Oc3cccnc32)c1C (centres undefined),i,i,i,i,i,.,.,
Cc1ccc(-c2nc(SCC(=O)c3c(N)n(C)c(=O)n(C)c3=O)n[nH]2)cc1,i,i,i,-5.11*,i,i,i,HEK293 MPD ctr-2=i;HEK293 MPD ctr 2-2=i;TRPC4/MOR mod=i;TRPC4 ctr inh 2=i
O=c1c(O)c(-c2cccs2)oc2ccc(Cl)cc12,i,76.3*,i,i,i,i,334.0%*,HEK293 MPD ctr-2=+;HEK293 MPD ctr 2-2=i;TRPC4/MOR mod=326.5%*;TRPC4 ctr inh 2=82.5%*
CC(=O)N1CCOc2ccc(S(=O)(=O)NCCc3ccc(Cl)cc3)cc21,i,i,i,i,i,.,.,
c1ccc2c(SCc3cn4ccccc4n3)nncc2c1,i,i,i,i,i,.,.,
Fc1ccc(Oc2ccc3nnc(C(F)(F)F)n3n2)cc1,i,i,i,i,i,.,.,
Cc1cccn2c(=O)c3cc(C(=O)NCCN4CCOCC4)c(=N)n(CCc4ccccc4)c3nc12,i,i,i,-5.45*,i,i,i,HEK293 MPD ctr-2=i;HEK293 MPD ctr 2-2=103.5%*;TRPC4/MOR mod=i;TRPC4 ctr inh 2=52.5%*
CCOC(=O)/C(=C/C=C1\Sc2cc(C)c(C)cc2N1CC)C(C)=O,i,i,i,-5.02*,i,i,.,HEK293 MPD ctr-2=+;HEK293 MPD ctr 2-2=+;TRPC4/MOR mod=281.5%*;TRPC4 ctr inh 2=52.0%*
CCOC(=O)C(=O)N1CCN(c2nc(-c3ccc(Cl)cc3)cs2)CC1,i,i,i,-6.2*,i,i,i,HEK293 MPD ctr-2=i;HEK293 MPD ctr 2-2=i;TRPC4/MOR mod=i;TRPC4 ctr inh 2=i
O=C(Nc1cc(Cl)cc(Cl)c1)c1cnn2cccnc12,i,i,i,i,i,.,.,
O=C(c1ccc(OC2CCN(Cc3ccccc3C(F)(F)F)CC2)cc1)N1CCCCC1,i,i,i,i,i,.,.,
